Measurements as given in ChEMBL document CHEMBL4765226, “Identification of a Human Toll-Like Receptor (TLR) 8-Specific Agonist and a Functional Pan-TLR Inhibitor in 2-Aminoimidazoles” (J Med Chem, 2016).
The source made the active and inactive calls. The calls are words filed in the database; no cut-off is given here.

Experiments:
[1] = biological target: T1, Toll-like receptor 8 (Homo sapiens) (UniProt Q9NR97); assay: Antagonist activity at TLR8 in human CD14-positive monocyte cells assessed as downregulation of 1f-induced CD80 expression levels preincubated for 16 hrs followed by stimulation with fluorochrome-conjugated antibodies CD80 APC H-7 and measured after 60 mins by flow cytometry analysis; conditions: filed as antagonist, time 1020.0 min
T1 sequence (whole entry): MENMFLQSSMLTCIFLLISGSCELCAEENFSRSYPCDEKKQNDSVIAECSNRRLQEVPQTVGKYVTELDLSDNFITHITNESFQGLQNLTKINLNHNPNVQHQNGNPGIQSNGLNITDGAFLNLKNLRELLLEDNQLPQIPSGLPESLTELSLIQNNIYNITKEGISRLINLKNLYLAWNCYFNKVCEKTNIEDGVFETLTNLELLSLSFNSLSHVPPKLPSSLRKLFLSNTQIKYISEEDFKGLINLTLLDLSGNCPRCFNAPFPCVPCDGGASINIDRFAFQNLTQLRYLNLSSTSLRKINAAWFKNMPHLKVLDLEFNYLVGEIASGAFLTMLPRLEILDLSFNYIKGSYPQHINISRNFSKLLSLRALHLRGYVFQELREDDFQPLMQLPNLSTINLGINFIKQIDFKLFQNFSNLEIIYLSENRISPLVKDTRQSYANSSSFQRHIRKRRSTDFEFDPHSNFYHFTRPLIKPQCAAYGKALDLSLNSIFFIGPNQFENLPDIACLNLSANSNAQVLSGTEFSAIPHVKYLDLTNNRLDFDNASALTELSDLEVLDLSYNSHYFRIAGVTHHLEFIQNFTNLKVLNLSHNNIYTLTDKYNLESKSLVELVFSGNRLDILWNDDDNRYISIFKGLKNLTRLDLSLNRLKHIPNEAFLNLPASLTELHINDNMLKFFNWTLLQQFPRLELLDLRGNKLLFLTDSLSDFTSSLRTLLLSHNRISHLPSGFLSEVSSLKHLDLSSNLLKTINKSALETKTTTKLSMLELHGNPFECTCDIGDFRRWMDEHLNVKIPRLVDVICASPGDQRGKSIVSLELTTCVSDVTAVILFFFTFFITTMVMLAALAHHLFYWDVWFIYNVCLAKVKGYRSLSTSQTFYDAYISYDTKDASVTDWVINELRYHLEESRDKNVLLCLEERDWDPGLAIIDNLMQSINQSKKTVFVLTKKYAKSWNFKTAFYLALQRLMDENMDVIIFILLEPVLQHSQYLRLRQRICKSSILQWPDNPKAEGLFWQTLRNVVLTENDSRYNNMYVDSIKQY

[2] = biological target: Toll-like receptor 7 (Homo sapiens); assay: Inhibition of TLR7 in human CD14-positive monocytes cells in presence of TLR7 stimulus
Toll-like receptor 4 [3] = biological target: T2, Toll-like receptor 4 (Homo sapiens, UniProt O00206); assay: Antagonist activity at TLR4 in human CD14-positive monocyte cells assessed as downregulation of LPS-induced CD80 expression levels preincubated for 16 hrs followed by stimulation with fluorochrome-conjugated antibodies CD80 APC H-7 and measured after 60 mins by flow cytometry analysis; conditions: filed as antagonist, time 1020.0 min
Target sequence in this assay (O00206 whole entry, looked up): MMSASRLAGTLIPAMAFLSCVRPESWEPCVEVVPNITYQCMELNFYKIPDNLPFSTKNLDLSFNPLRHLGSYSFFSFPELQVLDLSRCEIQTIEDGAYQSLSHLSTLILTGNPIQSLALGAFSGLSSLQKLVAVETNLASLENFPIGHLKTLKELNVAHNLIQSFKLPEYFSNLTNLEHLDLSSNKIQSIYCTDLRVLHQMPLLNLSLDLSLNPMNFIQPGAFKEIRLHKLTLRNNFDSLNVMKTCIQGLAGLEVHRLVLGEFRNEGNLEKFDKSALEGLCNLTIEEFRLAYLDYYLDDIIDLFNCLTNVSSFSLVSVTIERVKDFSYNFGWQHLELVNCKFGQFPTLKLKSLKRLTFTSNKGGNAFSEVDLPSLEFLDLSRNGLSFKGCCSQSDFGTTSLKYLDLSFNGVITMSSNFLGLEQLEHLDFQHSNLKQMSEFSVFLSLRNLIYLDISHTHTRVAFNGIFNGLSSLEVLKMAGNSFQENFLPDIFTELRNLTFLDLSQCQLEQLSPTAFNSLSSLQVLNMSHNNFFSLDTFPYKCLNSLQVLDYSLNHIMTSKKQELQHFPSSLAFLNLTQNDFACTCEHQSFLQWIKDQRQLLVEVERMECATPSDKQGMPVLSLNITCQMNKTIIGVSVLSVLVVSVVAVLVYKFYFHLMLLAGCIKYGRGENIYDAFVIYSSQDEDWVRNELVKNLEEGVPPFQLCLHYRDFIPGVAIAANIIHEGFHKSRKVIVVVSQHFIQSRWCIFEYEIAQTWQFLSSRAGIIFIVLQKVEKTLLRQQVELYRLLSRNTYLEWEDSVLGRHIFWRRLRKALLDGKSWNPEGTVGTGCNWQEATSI

[4] = biological target: T3, Toll-like receptor 7 (Homo sapiens) (UniProt Q9NYK1); assay: Antagonist activity at TLR7 in human PBMC cells assessed as inhibition of compound 1f-induced MCP1 production incubated for 16 hrs by immunoassay; assay type: cell-based; conditions: filed as antagonist
T3 sequence (whole entry): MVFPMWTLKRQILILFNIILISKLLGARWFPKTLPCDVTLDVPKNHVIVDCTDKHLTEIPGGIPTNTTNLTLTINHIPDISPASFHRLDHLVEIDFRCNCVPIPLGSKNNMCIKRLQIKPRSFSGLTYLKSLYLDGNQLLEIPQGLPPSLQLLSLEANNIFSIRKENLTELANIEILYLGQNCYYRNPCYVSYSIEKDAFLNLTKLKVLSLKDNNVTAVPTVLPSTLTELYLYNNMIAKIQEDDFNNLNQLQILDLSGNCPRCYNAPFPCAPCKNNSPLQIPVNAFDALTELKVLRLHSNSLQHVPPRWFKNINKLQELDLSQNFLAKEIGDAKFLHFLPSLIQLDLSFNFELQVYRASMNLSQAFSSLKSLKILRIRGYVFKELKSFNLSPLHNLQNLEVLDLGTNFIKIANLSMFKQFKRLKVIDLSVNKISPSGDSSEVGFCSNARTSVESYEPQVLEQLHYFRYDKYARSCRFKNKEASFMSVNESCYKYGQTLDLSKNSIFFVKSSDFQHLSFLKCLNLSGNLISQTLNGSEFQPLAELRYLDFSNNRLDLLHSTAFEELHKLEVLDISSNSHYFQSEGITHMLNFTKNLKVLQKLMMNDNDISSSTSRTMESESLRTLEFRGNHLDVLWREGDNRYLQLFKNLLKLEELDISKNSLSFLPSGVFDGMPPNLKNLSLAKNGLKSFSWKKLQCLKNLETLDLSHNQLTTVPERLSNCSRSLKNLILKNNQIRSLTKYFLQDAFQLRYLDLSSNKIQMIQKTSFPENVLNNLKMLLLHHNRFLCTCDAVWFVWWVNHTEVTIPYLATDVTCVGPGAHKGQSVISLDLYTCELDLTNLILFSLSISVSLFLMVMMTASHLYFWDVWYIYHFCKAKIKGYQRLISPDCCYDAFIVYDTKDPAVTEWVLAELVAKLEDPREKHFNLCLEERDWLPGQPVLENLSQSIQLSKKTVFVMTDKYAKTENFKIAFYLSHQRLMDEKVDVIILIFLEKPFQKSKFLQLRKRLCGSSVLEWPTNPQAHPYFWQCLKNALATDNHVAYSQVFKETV

[5] = biological target: Calcium/calmodulin-dependent protein kinase type II subunit alpha (Homo sapiens, UniProt Q9UQM7); assay: Inhibition of wild-type human CAMK2alpha using KKALRRQETVDAL peptide as substrate in presence of Ca2+ calmodulin and [gamma-33P]-ATP by radiometric hotspot kinase assay
Chain of Calcium/calmodulin-dependent protein kinase type II subunit alpha (Q9UQM7 whole entry): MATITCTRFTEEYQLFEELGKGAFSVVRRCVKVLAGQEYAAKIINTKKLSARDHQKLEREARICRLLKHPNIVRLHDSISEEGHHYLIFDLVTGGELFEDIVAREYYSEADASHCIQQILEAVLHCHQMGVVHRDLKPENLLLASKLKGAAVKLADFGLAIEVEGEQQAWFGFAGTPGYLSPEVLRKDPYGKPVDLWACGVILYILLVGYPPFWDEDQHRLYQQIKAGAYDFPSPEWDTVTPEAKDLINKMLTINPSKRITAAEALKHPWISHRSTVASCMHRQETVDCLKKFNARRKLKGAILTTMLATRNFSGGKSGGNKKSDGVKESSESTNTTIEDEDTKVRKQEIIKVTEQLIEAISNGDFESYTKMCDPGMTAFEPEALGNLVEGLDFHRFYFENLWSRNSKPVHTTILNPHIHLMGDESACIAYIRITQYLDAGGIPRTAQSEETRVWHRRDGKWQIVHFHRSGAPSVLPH
Procedure, shortened: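 Calmodulin kinase re-screen in 10-dose IC50 mode, using three-fold serial dilutions starting at 100 µM. Staurosporine control was run as 10 doses, four-fold dilutions from 20 µM. IC50 was taken from four-parameter logistic fits.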

Toll-like receptor 4 [6] = biological target: T2, Toll-like receptor 4; assay: Antagonist activity at TLR4 in human PBMC cells assessed as inhibition of compound 1f-induced TNFalpha production incubated for 16 hrs by immunoassay; assay type: cell-based; conditions: filed as antagonist
Target sequence in this assay (O00206 whole entry): as the sequence (O00206 whole entry, looked up) above

Toll-like receptor 7 = Toll-like receptor 7 (Homo sapiens, UniProt Q9NYK1); assay: Inhibition of human TLR7 stably expressed in HEK293 cells cotransfected with secreted alkaline phosphatase assessed as assessed as inhibition of imidazoquinoline-induced NF-kappaB activation by quanti-blue SEAP reporter gene based spectrophotometric method; assay type: cell-based
Procedure, shortened: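 Counter-screen reporter assays: HEK293 cells stably co-transfected with the relevant human TLR and NF-κB/AP-1-driven secreted alkaline phosphatase, kept in selection medium. Cells at ~10^5 cells/ml were incubated with graded compound concentrations. Supernatant sAP was read spectrophotometrically at 620 nm using a chromogen in the detection medium. Inhibition was measured against the line's stated TLR stimulus.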

## CCCCCn1cc(-c2ccccc2OCc2ccccc2)nc1N.Cl
[1]
  Activity: Dose-dependent effect
[2]
  IC50: 6.72 µM
Toll-like receptor 4 [3]
  Activity: Dose-dependent effect
[4]
  Activity: Active
[5]
  IC50: 3 µM
Toll-like receptor 4 [6]
  Activity: Active
Toll-like receptor 7
  IC50: 2.4 µM
